Test results published in ChEMBL document CHEMBL1933056, “Cytotoxic potential of novel 6,7-dimethoxyquinazolines” (Eur J Med Chem, 2012).
Active and inactive are the calls of the source. The rule behind the calls is not given here.

Experiments:
HCT-116 [1] = assay: Cytotoxicity against p53-positive human HCT116 cells at 10 uM after 72 hrs by MTT assay; type: functional
HCT-116 [2] = assay: Cytotoxicity against p53-deficient human HCT116 cells at 10 uM after 72 hrs by MTT assay; type: functional
HEY = assay: Cytotoxicity against human HEY cells at 10 uM after 72 hrs by MTT assay; type: functional
In short: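 Single-concentration MTT screen, continuous 72 h exposure at 10 µM (diluted from a 10 mM DMSO stock). MTT was added at 0.5 mg/mL final for 4 h at 37 °C, the formazan was dissolved in DMSO and absorbance read at 570 nm. Result given as % cells killed, (1 − A/C) × 100, done in triplicate. HEY cells were grown in RPMI 1640 with 10% FBS and 2 mM glutamine.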

HCT-116 [3] = assay: Cytotoxicity against p53-positive human HCT116 cells after 72 hrs by MTT assay; type: functional, cell-based; details: HCT-116, 72 h
In short: (§1)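 Cells seeded, allowed to attach, then exposed to the drug continuously for 72 h over multiple doses. MTT was added at 0.5 mg/mL final for 4 h at 37 °C, solubilized in DMSO and read at 570 nm. Inhibition = (1 − A/C) × 100. IC50 was taken from a plot of log concentration versus % inhibition, assays in triplicate, with SD from at least three independent experiments.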

HCT-116 [4] = assay: Cytotoxicity against p53-deficient human HCT116 cells after 72 hrs by MTT assay; type: functional, cell-based; details: HCT-116, 72 h; in short: as §1
HCT-116 [5] = assay: Anticlonogenic activity against p53-positive human HCT116 cells assessed as inhibition of colony formation at 0.1 to 20 uM after 24 hrs by crystal violet staining-based microscopic analysis; type: functional, cell-based
In short: (§2)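 Cells plated at 100 cells/well and left to attach overnight. Serial compound dilutions were applied for 24 h, followed by a PBS wash and culture in drug-free medium for 8-10 days until colonies formed. Colonies were fixed in 1% glutaraldehyde for 30 min, stained with 2% crystal violet for 30 min, imaged and counted. Values are the mean of at least three independent experiments.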

HCT-116 [6] = assay: Anticlonogenic activity against p53-deficient human HCT116 cells assessed as inhibition of colony formation at 0.1 to 20 uM after 24 hrs by crystal violet staining-based microscopic analysis; type: functional, cell-based; in short: as §2
HCT-116 [7] = assay: Growth inhibition of p53-positive human HCT116 cells at > 5 uM after 24 hrs by crystal violet staining-based microscopic analysis; type: functional, cell-based; in short: as §2
HCT-116 [8] = assay: Growth inhibition of p53-deficient human HCT116 cells at > 5 uM after 24 hrs by crystal violet staining-based microscopic analysis; type: functional, cell-based; in short: as §2
HCT-116 [9] = assay: Induction of cell cycle arrest in p53-deficient human HCT116 cells assessed as accumulation at G0/G1 phase at 1 uM after 24 hrs by flow cytometric analysis (reference value: 60%); type: functional
HCT-116 [10] = assay: Induction of cell cycle arrest in p53-deficient human HCT116 cells assessed as accumulation at S phase at 1 uM after 24 hrs by flow cytometric analysis (reference value: 13.5%); type: functional
HCT-116 [11] = assay: Induction of cell cycle arrest in p53-deficient human HCT116 cells assessed as accumulation at G2/M phase at 1 uM after 24 hrs by flow cytometric analysis (reference value: 24.5%); type: functional
HCT-116 [12] = assay: Induction of cell cycle arrest in p53-deficient human HCT116 cells assessed as accumulation at G0/G1 phase at 1 uM after 48 hrs by flow cytometric analysis (reference value: 60%); type: functional
HCT-116 [13] = assay: Induction of cell cycle arrest in p53-deficient human HCT116 cells assessed as accumulation at S phase at 1 uM after 48 hrs by flow cytometric analysis (reference value: 13.5%); type: functional
HCT-116 [14] = assay: Induction of cell cycle arrest in p53-deficient human HCT116 cells assessed as accumulation at G2/M phase at 1 uM after 48 hrs by flow cytometric analysis (reference value: 24.5%); type: functional
HCT-116 [15] = assay: Growth inhibition of p53-positive human HCT116 cells at > 1 uM after 24 hrs by crystal violet staining-based microscopic analysis; type: functional, cell-based; in short: as §2
HCT-116 [16] = assay: Growth inhibition of p53-deficient human HCT116 cells at > 1 uM after 24 hrs by crystal violet staining-based microscopic analysis; type: functional, cell-based; in short: as §2

Structure (SMILES)	Activity (HCT-116 [1])	Activity (HCT-116 [2])	Activity (HEY)	IC50 (HCT-116 [3])	IC50 (HCT-116 [4])	also measured
COc1cccc(-c2nc(N=[N+]=[N-])c3cc(OC)c(OC)cc3n2)c1	25%	24%	13%			
COc1cc2nc(-c3cccc(C)c3)nc(N)c2cc1OC	20%	27%	6%			
CCCCn1c(-c2ccc(NS(C)(=O)=O)cc2)nc2cc(OC)c(OC)cc2c1=O	6%	4%	0.5%			
COc1cc2nc(-c3cccc(Cl)c3)[nH]c(=O)c2cc1OC	35%	37%	42%			
COc1cc2nc(-c3ccc(C)cc3)nc(N)c2cc1OC	5%	16%	2%			
COc1cc2nc(Nc3ccc([N+](=O)[O-])cc3)nc(N)c2cc1OC	42%	22%	4%			
COc1cc2nc(-c3ccccc3Cl)nc(N)c2cc1OC	18%		4%			
CCCCn1c(-c2cccc(-c3nnn[nH]3)c2)nc2cc(OC)c(OC)cc2c1=O	13%	3%	4%			
CCCCn1c(-c2ccc(NC(C)=O)cc2)nc2cc(OC)c(OC)cc2c1=O	19%	17%	6%			
COc1cc2nc(Nc3ccccc3-c3ccccc3NS(C)(=O)=O)nc(N)c2cc1OC	95%	95%	94%	6 µM	5 µM	Activity (HCT-116 [5]): Active; Activity (HCT-116 [6]): Active; growth inhibition (GI) (HCT-116 [7]): Active; growth inhibition (GI) (HCT-116 [8]): Active; Activity (HCT-116 [9]): 61%; Activity (HCT-116 [10]): 14%; Activity (HCT-116 [11]): 23%; Activity (HCT-116 [12]): 54.5%; Activity (HCT-116 [13]): 9%; Activity (HCT-116 [14]): 34.5%
CCCCn1c(-c2cccc(NS(C)(=O)=O)c2)nc2cc(OC)c(OC)cc2c1=O	26%	27%	9%			
COc1cccc(-c2nc(N)c3cc(OC)c(OC)cc3n2)c1	19%	20%	7%			
COc1cc2nc(CNc3ccc(C(=O)O)cc3)[nH]c(=O)c2cc1OC	30%	8%	0.5%			
COc1cc2nc(-c3cccc(NC(C)=O)c3)[nH]c(=O)c2cc1OC	16%	22%	12%			
COc1ccc(-c2nc3cc(OC)c(OC)cc3c(=O)[nH]2)cc1	10%	3%	2%			
COc1ccc(NCc2nc3cc(OC)c(OC)cc3c(=O)[nH]2)cc1	38%	22%	19%			
COc1cc2nc(CNc3ccc(NS(C)(=O)=O)cc3)[nH]c(=O)c2cc1OC	28%	14%	9%			
COc1ccc(-c2nc(N=[N+]=[N-])c3cc(OC)c(OC)cc3n2)cc1	58%	48%	42%	10 µM	7 µM	
COc1cc2nc(-c3ccccc3Cl)nc(N=[N+]=[N-])c2cc1OC	50%	63%	43%	8 µM	> 10 µM	
COc1cc2nc(-c3ccc(C)cc3)nc(N=[N+]=[N-])c2cc1OC	47%	66%	29%	8 µM	9 µM	
COc1cc2nc(Cc3ccc(Cl)cc3)[nH]c(=O)c2cc1OC	63%	57%	49%	9 µM	> 10 µM	
CCCCn1c(-c2ccc(-c3nnn[nH]3)cc2)nc2cc(OC)c(OC)cc2c1=O	15%	8%	2%			
COc1ccc(-c2nc(N)c3cc(OC)c(OC)cc3n2)cc1	21%	42%	17%			
COc1cc2nc(-c3cccc(C)c3)nc(N=[N+]=[N-])c2cc1OC	55%	71%	42%	9 µM	> 10 µM	
COc1cc2nc(-c3cccc(Cl)c3)nc(N)c2cc1OC	19%	2%	3%			
COc1cc2nc(-c3cccc(Cl)c3)nc(N=[N+]=[N-])c2cc1OC	56%	45%	35%	10 µM	10 µM	
COc1cc2nc(Cc3ccccc3Cl)[nH]c(=O)c2cc1OC	59%	50%	35%	9 µM	> 10 µM	
COc1cc2nc(Cc3cccc4ccccc34)[nH]c(=O)c2cc1OC	80%	79%	66%	1.7 µM	0.7 µM	Activity (HCT-116 [5]): Active; Activity (HCT-116 [6]): Active; growth inhibition (GI) (HCT-116 [15]): Active; growth inhibition (GI) (HCT-116 [16]): Active
COc1cc2nc(CNc3cccc(NS(C)(=O)=O)c3)[nH]c(=O)c2cc1OC	34%	31%	23%			
